Measured values from PubChem BioAssay AID2237 (Johns Hopkins Ion Channel Center, 2010).
Screen size: about 310,000 compounds; about 1,500 (0.48%) were called active.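 The calls were made as follows: active = B-score above 5 SD of library B-scores, and initial fluorescence ratio not above library mean plus 5 SD; inactive = the rest.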 For the sample, actives were picked, then their nearest neighbours and some compounds at random.

Biological target: Short transient receptor potential channel 4 (Mus musculus) (UniProt Q9QUQ5)
Sequence (Q9QUQ5 whole entry, looked up): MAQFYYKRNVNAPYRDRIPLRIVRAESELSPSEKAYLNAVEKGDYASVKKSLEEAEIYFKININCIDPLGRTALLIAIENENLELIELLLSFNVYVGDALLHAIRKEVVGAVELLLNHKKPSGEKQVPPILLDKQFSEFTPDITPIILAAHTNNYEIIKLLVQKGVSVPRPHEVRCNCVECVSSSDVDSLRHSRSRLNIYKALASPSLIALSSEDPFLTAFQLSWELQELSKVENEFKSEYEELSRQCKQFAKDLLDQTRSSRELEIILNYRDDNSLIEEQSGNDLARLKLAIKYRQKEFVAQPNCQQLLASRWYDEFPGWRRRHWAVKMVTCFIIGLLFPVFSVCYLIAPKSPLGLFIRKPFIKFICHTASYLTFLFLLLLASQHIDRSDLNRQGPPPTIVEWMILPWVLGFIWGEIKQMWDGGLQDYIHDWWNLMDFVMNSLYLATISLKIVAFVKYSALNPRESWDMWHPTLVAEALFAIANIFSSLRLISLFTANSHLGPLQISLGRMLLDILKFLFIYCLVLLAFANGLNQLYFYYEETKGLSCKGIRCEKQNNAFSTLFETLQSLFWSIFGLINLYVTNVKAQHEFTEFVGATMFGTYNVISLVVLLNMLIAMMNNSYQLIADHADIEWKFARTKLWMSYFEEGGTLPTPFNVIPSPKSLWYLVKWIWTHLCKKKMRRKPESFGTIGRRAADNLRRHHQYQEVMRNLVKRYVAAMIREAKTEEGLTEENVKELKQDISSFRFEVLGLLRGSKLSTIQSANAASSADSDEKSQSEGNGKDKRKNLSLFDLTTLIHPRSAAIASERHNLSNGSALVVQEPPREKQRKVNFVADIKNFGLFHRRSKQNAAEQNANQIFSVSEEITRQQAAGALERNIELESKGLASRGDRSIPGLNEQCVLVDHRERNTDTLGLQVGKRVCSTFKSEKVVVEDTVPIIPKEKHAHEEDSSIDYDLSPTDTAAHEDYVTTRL
Assay: TRPC4 cation channel opening, calcium rise – Fluo4 calcium, HEK293 TRPC4beta/mu-opioid cells, primary screen (AID 2237);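 as to B-score: positive B-score marks a calcium rise read as TRPC4 activation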
Conditions: Fluo4 calcium fluorescence, at 10 µM; active compounds read high
Outline: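 System – HEK293 cells stably co-expressing mouse TRPC4beta and mu-opioid receptor · Signal – Fluo4 calcium-sensitive dye fluorescence, kinetic, 1 Hz baseline · Benchmarks – buffer (low) and maximal DAMGO (high) · Read-out – B score of integrated fluorescence ratio per well · Incubation – dye loading 45 min room temperature, 110 s kinetic read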

B-score, active:
O=C(CCCN=C1NS(=O)(=O)c2ccccc21)OCC(=O)c1ccc(F)c(F)c1 50
COc1ccc(-n2ncc3c(N4CCc5ccccc54)ncnc32)cc1 64
CN(C)CCN(C(=O)C1CCCCC1)c1nc2cc3c(cc2s1)OCO3 66
COc1ccc(C(CNCC(=O)Nc2ccccc2F)N(C)C)cc1 (configuration not stated) 108
O=C(NCCc1ccccn1)c1ccc(COc2ccccc2)o1 120
OCCC1CN(Cc2ccccc2-c2ccco2)CCN1Cc1ccsc1 (configuration not stated) 44
CC1CCCCN1S(=O)(=O)c1ccc(C(=O)Nc2nnc(-c3cccs3)o2)cc1 (configuration not stated) 74
CCN(CC)c1ccc2cc(C(N)=O)/c(=N\NC(=O)c3ccncc3)oc2c1 79
Clc1ccc(COn2c(-c3ccc(Cl)cc3Cl)nc3ncccc32)cc1 80
COC(=O)C(CC(=O)Nc1cc(C)ccc1C)Nc1ccccc1OC (configuration not stated) 69
CCN1/C(=C\c2ccc3ccccc3[n+]2CC)Sc2cc(C)ccc21 425
COC(=O)c1cc(N2CCNCC2)nc2ccccc12 87
c1ccc(C2CCC(N3CCC(N4CCCCC4)CC3)CC2)cc1 (configuration not stated) 123
CC(=O)c1ccc(N2CCN(CC(O)c3ccccc3)CC2)cc1 (configuration not stated) 63
COc1cccc(CN2CCNC(=O)C2CC(=O)N(C)CCc2ccccn2)c1 (configuration not stated) 132
O=C(c1c(F)cccc1F)N1CCN(c2ncc(Br)cn2)CC1 204
COc1ccc(C(=O)NC(=S)NNC(=O)CCc2ccccc2)cc1 96
CN1C(CC(=O)Nc2ccc(Br)cc2)c2ccccc2CC1(C)C (configuration not stated) 109
CN(C)C(CNC(=O)Cc1ccc([N+](=O)[O-])cc1)c1ccccc1 (configuration not stated) 179
CCOc1ccccc1C1CC(c2ccc(Cl)cc2)Nc2nc(N)nn21 (configuration not stated) 116

B-score, inactive:
CCCn1c(C2CCCN2c2nc(-c3ccc(C)cc3)cs2)nc2cc(Cl)c(N3CCCCC3)cc21 (configuration not stated)
C=CCNC(=O)C12CC3CC(C1)CC(C(=O)NCC=C)(C3)C2
CCc1noc(C)c1C(=O)NNC(=O)c1ccc(F)cc1
CCOC(=O)c1ccccc1NC(=O)c1c(N)n(C)c(=O)[nH]c1=O
CCOC(=O)c1cc(C)nc(S(C)(=O)=O)c1C#N
CN(C)CCCN(C(=O)c1ccc(S(=O)(=O)N2CCCCCC2)cc1)c1nc2ccc(Br)cc2s1
Cc1onc(-c2c(Cl)cccc2Cl)c1C(=O)NNC(=O)c1c(-c2c(Cl)cccc2Cl)noc1C
CCOc1ccc(CC(=O)NC2CCN(Cc3ccccc3)CC2)cc1
Cc1ccc(S(=O)(=O)NCC(=O)N(CC(=O)NCC2CCCO2)c2cccc(F)c2)cc1 (configuration not stated)
CNC(=O)COC(=O)c1cc(-c2ccc(OC)cc2)nc2ccccc12
CCCC(C(=O)NC1CCCC1)N(C(=O)Cn1nnc(-c2ccc(C)o2)n1)c1cccc(O)c1 (configuration not stated)
C[C@]1(C(=O)NCCc2c[nH]c3ccccc23)C=C[C@@H](Cc2ccccc2)N1C(=O)c1ccccc1
CCOc1ccc(N(CC(=O)NCCc2ccc(OC)cc2)S(C)(=O)=O)cc1
COC(=O)[C@H]1Cc2cnoc2C[C@]1(C)C(=O)O
CCN1C(=O)C(C(=O)NC(C)c2ccccc2)C2CC1(C)Oc1ccccc12 (configuration not stated)
CCCOc1ccc(Cc2c(O)nc(N)[nH]c2=O)cc1C
CN1CCN(NC(=O)Nc2ccc(Br)cc2)CC1
CCCOC1CCCN(Cc2cn(C)nc2-c2ccccc2F)C1 (configuration not stated)
Cc1ccc(OCC(=O)NC(C)c2ccccc2)cc1C (configuration not stated)
COc1cc(C(=O)Nn2c(CC(C)C)nc3ccccc3c2=O)cc(OC)c1OC
O=C(NCc1ccccc1Cl)c1csc2c1CCCCC2
O=C(CCc1ccccc1)NNC(=O)COc1ccc(Cl)cc1
O=C(Nc1ccc(F)c(Cl)c1)C1CCN(S(=O)(=O)c2cccnc2)CC1
COc1ccc(C(=O)C2CCCN(Cc3cccn3-c3ccccn3)C2)c(C)c1 (configuration not stated)
CCCn1nc(C(=O)N2CCCc3ccccc32)c2ccccc2c1=O
CCN(c1ccccc1)S(=O)(=O)c1ccc2[nH]c(=O)[nH]c2c1
Cc1cc(C)c(C(=O)CSc2nc(C)cc(=O)[nH]2)c(C)c1
N[C@@H](Cc1ccccc1)C(=O)N1CCC(C(=O)NCC(=O)Nc2ccc(F)cc2)CC1
CC1(C)C=C2[C@H]3CC[C@@H]4[C@@]5(C)CCC(=O)C(C)(C)[C@@H]5CC[C@@]4(C)[C@]3(C)CC[C@@]2(C(=O)O)CC1
CCn1cc(-c2cc(C(=O)O)on2)c(C)n1
Cc1cc(C)cc(OCC(=O)NC(C)c2ccccc2)c1 (configuration not stated)
O=C(CC(c1ccccc1)c1ccccc1)NCC(O)c1ccc([N+](=O)[O-])cc1 (configuration not stated)
COc1cccc(-c2nc(CS(=O)(=O)CC(=O)NCCc3ccc(OC)c(OC)c3)c(C)o2)c1
COc1ccc(Cl)cc1C(=O)NNC(=O)c1nc2nc(C)cc(C)n2n1
CN(C)CCNC(=O)Cc1ccc([N+](=O)[O-])cc1
COc1cccc(CNc2nc(C(F)(F)F)nc3ccccc23)c1
COc1cccc(NC(C)=[N+](C)CCNS(=O)(=O)c2ccc(Cl)cc2)c1
COc1ccccc1/C=N/N1CCN(Cc2ccccc2Cl)CC1
Cc1ccc(NC(=O)c2csc3c2CCCC3)cc1
COc1cccc(CNC(=O)CCC2CCCN(Cc3ccc(OC(F)F)cc3)C2)c1 (configuration not stated)
S=c1nc(C23CC4CC(CC(C4)C2)C3)nc2sccn12
CN(CCc1ccccn1)C(=O)c1ccc(OC2CCN(CCc3ccccc3)CC2)cc1
CC(C)C(=O)Nc1cccc(NC(=S)NC(=O)C(c2ccccc2)c2ccccc2)c1
C=C(C)CSc1nnc(-c2ccc(C)cc2)n1N
CCN(CC(=O)Nc1ccc(S(=O)(=O)N2CCCC2)cc1)CC(=O)Nc1cccc(OC)c1
COc1cc(CN2CCCC(C(=O)c3ccc(SC)cc3)C2)cc(Cl)c1O (configuration not stated)
CCSc1nc(O)c(C(c2cccc(OC)c2)c2c(O)nc(SCC)[nH]c2=O)c(=O)[nH]1
OCCNCCCCOc1ccccc1F
C#CCOc1ccc(/C=C2/C(=O)ON=C2C)cc1OCC
COC(=O)c1cc(S(=O)(=O)NC2CCN(Cc3ccccc3)CC2)cn1C
CCC(C)(C)NC(=O)C(c1ccc(O)cc1)N(Cc1ccco1)C(=O)CCC(=O)Nc1ccccn1 (configuration not stated)
Cc1ccc(CC2CC(=O)N(c3cc(C)ccc3C)C2=O)cc1 (configuration not stated)
Cc1ccc(CN2CCN(Cc3ccccc3-c3ccco3)CC2CCO)o1 (configuration not stated)
CC1(C)CC(CNCCC(c2ccc(F)cc2)c2ccco2)CCO1 (configuration not stated)
O=C(Nc1ccc2sc3ccccc3c(=O)c2c1)c1ccccc1Cl
Cc1cc(-c2ccc(C)c(S(=O)(=O)NC(C)Cc3ccco3)c2)on1 (configuration not stated)
O=C(C1=C[C@H](C2CC2)C[C@H](OCc2ccc(CO)cc2)O1)N1CCN(Cc2ccccc2)CC1
NC(=O)CSc1nnc(NC(=O)c2ccc3ccccc3c2)s1
Cc1ccc(C(=O)NNC(=O)C(C)Oc2ccc3ccccc3c2)o1 (configuration not stated)
COc1ccc(CN2CCNC(=O)C2CC(=O)N(C)Cc2ccccn2)cc1OC (configuration not stated)
COc1ccc(C2CC(c3ccc(Cl)cc3Cl)Nc3nc(N)nn32)cc1OC (configuration not stated)
CC(C[N+](C)(C)C)OC(N)=O (configuration not stated)
COCCCNC(=O)CNC(=O)c1nn(-c2ccc(OC)cc2)c(=O)c2ccccc12
S=C(Nc1ccc(Br)cc1)NC1CCN(Cc2ccccc2)CC1
COc1ccc(N2CCN(C(=O)CCNC(=O)c3ccc(Br)cc3)CC2)cc1
CSc1ccc(S(=O)(=O)N2CCC(C(=O)NCCc3ccccc3)CC2)cc1
COc1ccc(CCN2C(=O)C(C)=C(C)C2=O)cc1OC
Cc1cccc(-c2nc3ccccc3c(=O)n2NC(=O)Cc2ccc(Cl)cc2)c1
CC1CCCN(S(=O)(=O)c2ccc(C(=O)Nc3nnc(-c4ccncc4)o3)cc2)C1 (configuration not stated)
COc1ccc(-c2nc(CS(=O)(=O)CC(=O)NCc3cccc(Br)c3)c(C)o2)cc1
COc1ccc(OCC(O)CNC(=O)Nc2ccc(Cl)cc2)cc1 (configuration not stated)
COc1ccc(C)cc1NC(=O)Nc1ccccc1SC
COc1ccc(-c2nn(-c3ccccc3)cc2C(=O)Nc2nc(CC(C)=O)ns2)cc1
COc1ccc(NC(=O)c2cc([N+](=O)[O-])ccc2NC(=O)CNC2CCCCC2C)c(OC)c1 (configuration not stated)
Cc1ccc(C23CC4CC(CC(C(=O)NCC(=O)O)(C4)C2)C3)cc1
COc1ccc(N(CC(=O)N2CCCCCC2)S(=O)(=O)c2ccccc2)cc1
Cc1nc(CNS(=O)(=O)c2cccnc2)cs1
CC(C)(C)S(=O)(=O)c1ccccc1-c1noc(-c2ccccc2)c1C(N)=O
CCN(CC)c1ccc(NC(=O)C2CCC(CNc3c(N4CCCC4)c(=O)c3=O)CC2)c(C)c1 (configuration not stated)
CN(C)CCCN(C(=O)c1ccc(S(=O)(=O)N2CCCCCC2)cc1)c1nc2cc3c(cc2s1)OCCO3
COc1ccc2nc(/N=C(\N)NC(=O)Nc3ccccc3)nc(C)c2c1
CC1(C)N=C(c2ccccn2)C(C)(C)N1O
